Compound activity: PubChem, Broad Institute
E-sel inducer = E-selectin induction in HUVECs, primary screen, imaging, HUVEC, immunofluorescence imaging, single point; actives 0.37% (n = 260,000); AID 686992, 2013; normalized: neutral wells 0, TNF-alpha wells 100; activation, % at 7.58 µM; P16581;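 active means mean E-selectin-positive cell signal at least 10% of the positive control, reached in at least 60% of replicates, without over 20% cell loss; inconclusive means no rule given, readout overlaps actives, possibly toxicity-flagged; inactive means the rest, including those meeting only one limit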
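Read-out basis: % PE-positive cells; Test system: HUVEC primary endothelial cells; Technique: immunofluorescence imaging; Dosing: single-point compound dose.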
DENV2 CPE rescue = inhibitors of DENV2 cytopathic effect, primary screen, cell-based, plate reader, single concentration; DENV2-infected cells, cytopathic effect rescue; actives 1.7% (n = 350,000); CPE inhibition, % at 9.99 µM; in the data active means CPE inhibition above about 20%, passing the limit was not always enough; inconclusive means no clear call, values can overlap the other calls; tested in BHK-21 cells
SIRT5 inh = SIRT5 desuccinylase inhibitors, primary screen, biochemical, fluorescence imaging, single point, set 5; actives 1.1% (n = 330,000); inhibition, % at 15 µM; NAD-dependent protein deacylase sirtuin-5, mitochondrial (Homo sapiens), Q9NXA8; Purified SirT5, succinyl-peptide AMC, trypsin-coupled fluorescence; in the data active means inhibition above about 15%; inconclusive means no clear call, values can overlap the other calls
Target sequence (Q9NXA8 whole entry, looked up): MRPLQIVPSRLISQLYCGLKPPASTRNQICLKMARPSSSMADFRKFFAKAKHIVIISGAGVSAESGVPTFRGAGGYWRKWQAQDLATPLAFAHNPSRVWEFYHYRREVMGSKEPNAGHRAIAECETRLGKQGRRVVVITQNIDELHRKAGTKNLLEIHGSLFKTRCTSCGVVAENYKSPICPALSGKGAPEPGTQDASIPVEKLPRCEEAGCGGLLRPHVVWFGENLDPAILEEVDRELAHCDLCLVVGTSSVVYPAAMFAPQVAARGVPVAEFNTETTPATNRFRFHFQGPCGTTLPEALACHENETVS
Numbers stand for hits; i = inactive; ? = inconclusive; nt = not tested or not shown; ! = not confirmed by another sample. An excerpt weighted towards active compounds, which were near 2.8% of everything screened.

SMILES | E-sel inducer | DENV2 CPE rescue | SIRT5 inh
COC(=O)[C@H]1[C@H](CO)[C@H]2Cn3c(ccc(-c4ccncc4)c3=O)[C@@H]1N2S(=O)(=O)c1ccccc1F | i | i | i
O=C1/C(=C/c2cccnc2)N2CCC1CC2 | nt | i | i
NCCc1c[nH]c2ccccc12 | nt | 63 | nt
O=C(c1ccc(CNS(=O)(=O)c2ccc(Br)cc2)cc1)N1CCC2(CC1)OCCO2 | nt | 37 | i
COC(=O)C1=C(c2ccc(-c3ccccc3)c(F)c2)C[C@@H]2CC[C@H]1N2C(=O)NCCCOC(C)C | i | 25 | i
CN(C)[C@@H]1C(=O)C(C(N)=O)=C(O)[C@@]2(O)C(=O)C3=C(O)c4c(O)cccc4[C@@](C)(O)C3C[C@@H]12 (some centres undefined) | i | i | 20
CCC(=O)N1[C@@H]2c3ccc(C4=CCCC4)c(=O)n3C[C@H]1[C@H](CO)[C@H]2C(=O)OC | i | i | i
COC(=O)C1=C(c2ccccc2OCc2ccccc2)C[C@@H]2CC[C@H]1N2C(=O)NCc1ccc(N(C)C)cc1 | i | i | nt
COC(=O)[C@H]1[C@H](CO)[C@H]2Cn3c(ccc(/C=C/c4ccccc4)c3=O)[C@@H]1N2Cc1ccccc1F | i | i | i
Fc1ccccc1CNCCc1c[nH]c2ccccc12 | i | 32 | i
COc1cccc(C(=O)C2CCCN(Cc3cccc(C)n3)C2)c1 (centres undefined) | nt | i | i
CN(C)[C@@H]1C(=O)C(C(N)=O)=C(O)[C@@]2(O)C(=O)C3=C(O)c4c(O)cccc4[C@@](C)(O)[C@H]3[C@H](O)[C@@H]12 | i | i | 41
C/C=C/c1ccc(C2[C@@H]3CN(Cc4cccnc4)C[C@H]2N3)cc1 (some centres undefined) | i | i | i
COc1ccc(OC(=O)N(C)C[C@H]2OCc3cnnn3CCCC(=O)N([C@@H](C)CO)C[C@H]2C)cc1 | i | i | 15!
O=C(NC[C@H]1CC[C@H]2[C@H](CN2Cc2cccnc2)O1)C1CC1 | nt | i | i
C[C@@H]1CN([C@@H](C)CO)C(=O)CCCn2nncc2CO[C@H]1CN(C)C(=O)Oc1ccc2ccccc2c1 | i | 50! | i
O=C(Cc1ccccn1)N1CCCCN2[C@H](CO)[C@H](c3ccc(Br)cc3)[C@H]2C1 | i | i | i
O=C(COc1ccc(Cl)cc1)N1CCN(Cc2ccccc2)CC1 | nt | nt | 16
COC(=O)[C@H]1[C@H](CO)[C@H]2Cn3c(ccc(-c4ccccc4)c3=O)[C@@H]1N2CC1CCOCC1 | i | i | i
C[C@@H]1CN([C@H](C)CO)C(=O)CCCn2nncc2CO[C@H]1CN(C)C(=O)Oc1ccc2ccccc2c1 | i | 56! | i
Cc1ccc(CC(=O)N2CCN(Cc3ccccc3)CC2)cc1 | i | ? | i
C/C=C1\NC(=O)[C@H](C)NC(=O)[C@@H](NC(=O)[C@H](Cc2ccc(O)cc2)NC(=O)[C@@H](NC(=O)/C(C)=C/C)C(C)C)[C@@H](C)OC(=O)[C@H](CCCc2ccc(O)cc2)NC(=O)[C@@H](CCC(=O)O)NC1=O | i | i | 22
CCCN(CCC)CCc1c[nH]c2ccccc12 | nt | i | nt
COC(=O)C1=C(c2ccccc2OCc2ccccc2)C[C@@H]2CC[C@H]1N2C(=O)NCc1ccc(Cl)cc1 | i | 58 | nt
C[C@]12CCC3C(CC[C@H]4C[C@@H](O)CC[C@]34C)C1C[C@@H](Br)[C@@H]2O (some centres undefined) | i | i | 23
SMILES | E-sel inducer | DENV2 CPE rescue | SIRT5 inh
Fc1ccc(CNCCc2c[nH]c3ccccc23)cc1 | nt | i | i
C[C@H]1CN([C@@H](C)CO)C(=O)CCCn2nncc2CO[C@@H]1CN(C)C(=O)Oc1ccc2ccccc2c1 | i | i | i
C[C@@H]1CN([C@@H](C)CO)C(=O)CCCn2nncc2CO[C@@H]1CN(C)C(=O)Oc1ccc2ccccc2c1 | i | i | i
COc1ccc(OC(=O)N(C)C[C@@H]2OCc3cnnn3CCCC(=O)N([C@H](C)CO)C[C@H]2C)cc1 | i | i | i
COC(=O)[C@H]1[C@H](CO)[C@H]2Cn3c(ccc(-c4ccccc4F)c3=O)[C@@H]1N2C(C)=O | i | ? | i
O=C(c1ccc(Cl)cc1)N1CCC2(CC1)OCCO2 | nt | i | i
COc1ccc(-c2ccc([C@@H]3[C@@H](CO)N4CCCCN(C(=O)Cc5ccccc5)C[C@H]34)cc2)cc1 | i | nt | i
O=C(Cc1ccccc1)N1CC2(C1)[C@H](c1ccccc1)[C@H](CO)N2Cc1cccc(F)c1 | i | i | i
O=C(Cc1ccccn1)N1CCCCN2[C@H](CO)[C@H](c3ccc(C#Cc4ccccc4)cc3)[C@@H]2C1 | i | i | i
CCOC(=O)c1cccc(C2=C(CNC(=O)c3cccnc3)[C@H]3CC[C@@H](C2)N3Cc2ccccc2)c1 | i | ? | i
O=C(Cc1ccccc1)N1CCCCN2[C@H](C1)[C@H](c1ccc(C#Cc3ccccc3)cc1)[C@@H]2CO | i | i | i
Cc1cccc(S(=O)(=O)N2[C@@H]3c4ccc(-c5ccncc5)c(=O)n4C[C@H]2[C@H](CO)[C@H]3C(=O)O)c1 | i | i | i
COC(=O)C1=C(c2cccc(OCc3ccccc3)c2)C[C@@H]2CC[C@H]1N2C(=O)NCCCOC(C)C | i | i | 27
COC(=O)[C@H]1[C@H](CO)[C@H]2Cn3c(cccc3=O)[C@@H]1N2C(=O)C1CCC1 | nt | i | i
CCOC(=O)c1cccc(C2=C(CNC(C)=O)[C@H]3CC[C@@H](C2)N3Cc2ccccc2)c1 | i | 32 | i
O=C(Cc1cccnc1)N1CCCCN2[C@@H](CO)[C@@H](c3ccc(/C=C/c4ccccc4)cc3)[C@@H]2C1 | i | i | i
COC(=O)C1=C(c2ccc3ccccc3c2)C[C@@H]2CC[C@H]1N2C(=O)NCCCOC(C)C | i | i | i
COC(=O)C1=C(c2cccc(OCc3ccccc3)c2)C[C@@H]2CC[C@H]1N2C(=O)NCCOc1ccc(OC)cc1 | i | i | nt
COC(=O)C1=C(c2ccc(-c3ccccc3)c(F)c2)C[C@@H]2CC[C@H]1N2C(=O)NCCNC(C)=O | i | i | nt
COc1cc(CN2CCN(C(=O)Cc3ccccc3)CC2)cc(OC)c1OC | nt | i | 15
COCC(=O)N1[C@@H]2c3ccc(C4=CCCC4)c(=O)n3C[C@H]1[C@H](CO)[C@H]2C(=O)OC | i | i | i
COc1cccc(-c2ccc3n(c2=O)C[C@H]2[C@H](CO)[C@@H](C(=O)O)[C@@H]3N2Cc2ccccc2F)c1 | i | nt | nt
COc1ccc(C#Cc2ccc([C@H]3[C@H](CO)N4CCCCN(C(=O)Cc5cccnc5)C[C@@H]34)cc2)cc1 | i | i | i
Cc1cccc(CN2CCCC(C(=O)c3ccc4c(c3)OCO4)C2)n1 (centres undefined) | 33 | i | i
C[C@]12CCC3C(CC[C@H]4C[C@@H](O)CC[C@]34C)C1C[C@@H](N)[C@@H]2O (some centres undefined) | i | i | i
Cc1c(C)c2ccc(OCC(=O)N3CCN(Cc4ccccc4)CC3)cc2oc1=O | i | i | i
O=C1C(=Cc2ccccc2)N2CCC1CC2 | i | 29 | i
CN(C)[C@@H]1C(=O)C(C(N)=O)=C(O)[C@@]2(O)C(=O)C3=C(O)c4c(O)ccc(Cl)c4[C@@](C)(O)[C@H]3C[C@@H]12 | nt | i | i
